Reference: ChEMBL document CHEMBL4715714, “Design, synthesis and biological evaluation of thiosemicarbazones, hydrazinobenzothiazoles and arylhydrazones as anticancer agents with a potential to overcome multidrug resistance” (Eur J Med Chem, 2016)
The source made the active and inactive calls. No cut-off for these calls is given here.

Columns and labels:
MES-SA/Dx5 [1] = test: Cytotoxicity against human MES-SA/DX5 cells assessed as inhibition of cell proliferation incubated for 72 hrs by MTT assay; type: functional, cell-based; conditions: for IC50: MES-SA/Dx5, 72 h
Outline: (§1)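 Cells were seeded (10000/well for A2780, 5000/well for MES-SA/Dx5 and KB-3-1/V1) and left to attach 12 h, then exposed to compound for 72 h. Medium was removed, and MTT (0.83 mg/mL) was added for 1 h at 37 °C. Cells were lysed in DMSO and absorbance read at 540 nm. Signal was corrected for unstained lysate background, normalized to untreated cells, and IC50 taken from a sigmoidal dose-response fit.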

MES-SA [2] = test: Cytotoxicity against human MES-SA cells assessed as inhibition of cell proliferation incubated for 72 hrs by MTT assay; type: functional, cell-based; outline: as §1
[3] = Cytotoxicity against human A2780adr cells assessed as inhibition of cell proliferation incubated for 72 hrs by MTT assay; type: functional, cell-based; conditions: A2780 ADR; outline: as §1
MES-SA/Dx5 [4] = test: Cytotoxicity against human MES-SA/DX5 cells transfected with mCherry fluorescent protein assessed as inhibition of cell proliferation incubated for 72 hrs by fluorescent assay; type: functional, cell-based; conditions: for IC50: Homo sapiens, MES-SA/Dx5, 72 h
Outline: (§2)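 MES-SA and MES-SA/Dx5 cells were made to stably express mCherry by lentiviral transduction. Cells were seeded at 5000 (96-well) or 2500 (384-well) per well, allowed to attach 24 h, then treated with compound dilutions for 72 h. Viability was read as fluorescence, excitation 585 nm, emission 610 nm.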

MES-SA [5] = test: Cytotoxicity against human MES-SA cells transfected with mCherry fluorescent protein assessed as inhibition of cell proliferation incubated for 72 hrs by fluorescent assay; type: functional, cell-based; outline: as §2
A2780 = test: Cytotoxicity against human A2780 cells assessed as inhibition of cell proliferation incubated for 72 hrs by MTT assay; type: functional, cell-based; conditions: A2780, 72 h; outline: as §1
KB 3-1 = test: Cytotoxicity against human KB-3-1 cells assessed as inhibition of cell proliferation incubated for 72 hrs by MTT assay; type: functional, cell-based; conditions: KB 3-1, 72 h; outline: as §1
KB-V1 = test: Cytotoxicity against human KB-V1 cells assessed as inhibition of cell proliferation incubated for 72 hrs by MTT assay; type: functional, cell-based; conditions: KB-V1, 72 h; outline: as §1
MES-SA/Dx5 [6] = test: Cytotoxicity against human MES-SA/DX5 cells incubated for 72 hrs in presence of efflux pump inhibitor, Tariquidar by MTT assay; type: functional, cell-based
Outline: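 Run as the 72 h MTT viability readout (12 h attachment, MTT 0.83 mg/mL for 1 h, DMSO lysis, A540), with the P-gp inhibitor Tariquidar at 1 µM co-present. IC50 came from sigmoidal fits of 2 to 4 independent experiments.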

[7] = Selectivity ratio of IC50 for human MES-SA cells to IC50 for human MES-SA/DX5 cells incubated for 72 hrs by MTT assay; type: functional
Outline: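 The selectivity ratio is the IC50 in P-gp-negative parental cells divided by the IC50 in the P-gp-positive resistant partner.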

MES-SA/Dx5 [8] = test: Cytotoxicity against human MES-SA/DX5 cells transfected with mCherry fluorescent protein incubated for 72 hrs in presence of efflux pump inhibitor, Tariquidar by fluorescence assay; type: functional, cell-based
Outline: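 The mCherry-expressing cells (lentiviral) were seeded at 5000 or 2500 per well, attached for 24 h, and exposed 72 h to compounds with Tariquidar coadministered. Live-cell signal was fluorescence at 585 nm excitation and 610 nm emission.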

[9] = Selectivity ratio of IC50 for human MES-SA cells transfected with mCherry to IC50 for human MES-SA/DX5 cells transfected with mCherry incubated for 72 hrs by fluorescent assay; type: functional
[10] = Homo sapiens, MES-SA, 72 h, read-out: IC50
[11] = Homo sapiens, MES-SA, 72 h, read-out: pIC50 (converted)

Row | SMILES | IC50 (MES-SA/Dx5 [4]; read-out: IC50) [nM] | IC50 (MES-SA/Dx5 [4]; read-out: pIC50 (converted)) [nM] | IC50 (MES-SA [5]; [10]) [nM] | IC50 (MES-SA [5]; [11]) [nM] | also measured
1 | O=[N+]([O-])c1ccc(NC(=S)N/N=C/c2ccccn2)cc1 | 2740 | 2750 | 2740 | 2690 | IC50 (MES-SA/Dx5 [1]; read-out: IC50): 1830 nM; IC50 (MES-SA/Dx5 [1]; read-out: pIC50 (converted)): 1780 nM; IC50 (MES-SA [2]; read-out: IC50): 2700 nM; IC50 (MES-SA [2]; read-out: pIC50 (converted)): 2570 nM; IC50 ([3]; read-out: IC50): 1370 nM; IC50 ([3]; read-out: pIC50 (converted)): 1350 nM; IC50 (A2780; read-out: IC50): 670 nM; IC50 (A2780; read-out: pIC50 (converted)): 617 nM; IC50 (KB 3-1; read-out: IC50): 1050 nM; IC50 (KB 3-1; read-out: pIC50 (converted)): 1020 nM; IC50 (KB-V1; read-out: IC50): 1990 nM; IC50 (KB-V1; read-out: pIC50 (converted)): 1780 nM
2 | COc1ccc(NC(=S)N/N=C(\C)c2ccccc2N)cc1 | 17700 |  | 18500 |  | IC50 (MES-SA/Dx5 [1]; read-out: IC50): 8020 nM; IC50 (MES-SA/Dx5 [1]; read-out: pIC50 (converted)): 7940 nM; IC50 (MES-SA [2]; read-out: IC50): 10700 nM; IC50 (MES-SA [2]; read-out: pIC50 (converted)): 10500 nM; IC50 ([3]; read-out: IC50): 4870 nM; IC50 ([3]; read-out: pIC50 (converted)): 4900 nM; IC50 (A2780; read-out: IC50): 4350 nM; IC50 (A2780; read-out: pIC50 (converted)): 4270 nM; IC50 (KB 3-1; read-out: IC50): 20600 nM; IC50 (KB 3-1; read-out: pIC50 (converted)): 20400 nM; IC50 (KB-V1; read-out: IC50): 22300 nM; IC50 (KB-V1; read-out: pIC50 (converted)): 22400 nM
3 | C/C(=N\NC(=S)Nc1ccccc1)c1ccccn1 |  |  |  |  | pIC50 (MES-SA/Dx5 [4]): inactive; pIC50 (MES-SA [5]): inactive
4 | FC(F)(F)c1ccccc1NC(=S)N/N=C/c1ccccn1 | 160 | 138 | 130 | 120 | 
5 | NC(=S)N/N=C/c1ncccc1N [TRIAPINE] | 2520 |  | 1300 |  | Activity (MES-SA/Dx5 [6]): Active
6 | COc1ccc(NC(=S)N/N=C/c2cccc(C)n2)cc1 | 4220 | 4170 | 4720 | 4680 | 
7 | C/C(=N\Nc1ccccn1)c1ccc2ccccc2n1 | 380 | 347 | 480 | 479 | 
8 | C/C(=N\NC(=S)Nc1ccc(C)cc1)c1ccccc1O | 3460 | 4370 | 10900 | 9770 | 
9 | O=C1Nc2ccccc2/C1=N/NC(=S)Nc1cccc(C(F)(F)F)c1 | 1950 |  | 3340 |  | Activity (MES-SA/Dx5 [6]): inactive; Ratio IC50 [7]: 1.44; IC50 (MES-SA/Dx5 [1]; read-out: IC50): 1400 nM; IC50 (MES-SA [2]; read-out: IC50): 2060 nM; Activity (MES-SA/Dx5 [8]): inactive; Ratio IC50 [9]: 2.42
10 | C/C(=N\NC(=S)Nc1ccccc1C(F)(F)F)c1ccccn1 | 161 | 141 | 33 | 32.4 | 
11 | Cc1ccc(O)c(/C=N/Nc2nc3ccccc3s2)c1 | 15600 | 13800 | 89100 | 85100 | Activity (MES-SA/Dx5 [8]): Active; Ratio IC50 [9]: 5.65
12 | C/C(=N\Nc1ccccn1)c1cc(C)c2ccccc2n1 | 290 | 295 | 300 | 288 | 
13 | O=[N+]([O-])c1ccc(O)c(/C=N/Nc2nc3ccccc3s2)c1 | 1990 | 1860 | 4070 | 3800 | 
14 | CCc1ccc(/C=N/NC(=S)Nc2ccc([N+](=O)[O-])cc2)nc1 | 11000 |  | 10500 |  | IC50 (MES-SA/Dx5 [1]; read-out: IC50): 8020 nM; IC50 (MES-SA/Dx5 [1]; read-out: pIC50 (converted)): 8130 nM; IC50 (MES-SA [2]; read-out: IC50): 10900 nM; IC50 (MES-SA [2]; read-out: pIC50 (converted)): 10700 nM; IC50 (KB 3-1; read-out: IC50): 8030 nM; IC50 (KB 3-1; read-out: pIC50 (converted)): 7940 nM; IC50 (KB-V1; read-out: IC50): 8930 nM; IC50 (KB-V1; read-out: pIC50 (converted)): 8910 nM
15 | O=[N+]([O-])c1ccc(O)c(/C=N/NC(=S)Nc2ccccc2C(F)(F)F)c1 | 13900 |  | 21100 |  | 
16 | C(=N\Nc1ccccn1)/c1ccc2ccccc2n1 | 430 | 427 | 820 | 776 | 
17 | S=C(N/N=C/c1ccccn1)Nc1ccccc1 | 580 | 562 | 720 | 692 | 
18 | O=C1Nc2ccccc2/C1=N/Nc1nc2ccccc2s1 |  |  |  |  | pIC50 (MES-SA/Dx5 [1]): inactive; pIC50 (MES-SA [2]): inactive; IC50 (MES-SA [5]; mes-sa): Not Active
